High-throughput results (PubChem BioAssay)
In the library only some 3.5% were active in any assay of this set; here they are far more common.
esBAF inh: inhibitors of esBAF chromatin remodeling in mouse ES cells. Bmi1-luciferase knock-in reporter, 24 h; 100% = twice the neutral-well signal. reporter increase, % at 12.5 µM. actives 2% (n = 350,000). AID 602393; in the data active = activation above about 40%; inconclusive = no clear call, values can overlap the other calls;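 note: 0% = median of the plate's neutral control wells and 100% = double that signal; a rise in the Bmi1 reporter signal indicates esBAF inhibition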
MITF TRPM1 HTS: MITF TRPM1 promoter activation in melanoma cells; SK-MEL-5 TRPM1-promoter luciferase, 24 h; % of positive control, neutral wells = 0; activation, % at 12.5 µM; actives 0.75% (n = 300,000); AID 588334;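 active = mean activation of at least 80% with every replicate also reaching 80%; inconclusive = mean reaches 80% but some replicate falls short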;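 note: 0% = neutral control wells and 100% = parthenolide positive control wells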
Env fusion inh: HIV envelope-mediated fusion inhibition | HeLa-JRFL Env/CEM21 cell fusion, luciferase | inhibition, % at 12.3 µM | actives 1.1% (n = 360,000) | AID 651610;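 active = mean replicate inhibition score of at least 50 and every replicate individually at or above 50; inconclusive = only one of the two criteria met; inactive = mean below 50 and not all replicates reaching 50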;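 note: 0% = plate neutral controls and 100% = maraviroc near 300 nM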
Wnt act: activates Wnt/beta-catenin signaling in a reporter cell assay; actives 1.2% (n = 300,000); activation, % at 9.35 µM; activator, plate reader; in the data active = activation above about 30%, passing the limit was not always enough; inconclusive = no clear call, values can overlap the other calls;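 note: 0% = neutral control wells and 100% = positive control wells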
Cneo AK release: causes C. neoformans cell lysis; actives 0.2% (n = 360,000); adenylate kinase release luminescence, 4 h; normalised: neutral wells 0, clomiphene wells 100; lysis activity, % at 15 µM;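 active = mean lysis activity across replicates of at least 80%, whatever share of replicates individually reach that level; inactive = mean lysis activity below 80%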
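read-out = cell lysis signal | test system = log-phase Cryptococcus neoformans yeast cells | input = cells at 5 × 10^6 per mL | medium = fresh YPD growth medium | signal = luminescent adenylate kinase detection reagent | timing = 4 h at 37 °C static, read 1 h later | dosing = single dose | controls = Clomiphene as positive lysis control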
ERAP1 inh: inhibitors of human ERAP1 aminopeptidase; Q9NZ08; recombinant ERAP1, Leu-AMC fluorescence, 60 min; inhibition, % at 10.7 µM; actives 0.15% (n = 340,000);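 active = mean replicate inhibition of at least 30%, or all replicates individually reaching that 30% level; inactive = mean below 30% and not every replicate reaching it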;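 note: 0% = neutral control wells and 100% = L-leucinethiol positive control wells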
Target sequence (Q9NZ08 whole entry, looked up): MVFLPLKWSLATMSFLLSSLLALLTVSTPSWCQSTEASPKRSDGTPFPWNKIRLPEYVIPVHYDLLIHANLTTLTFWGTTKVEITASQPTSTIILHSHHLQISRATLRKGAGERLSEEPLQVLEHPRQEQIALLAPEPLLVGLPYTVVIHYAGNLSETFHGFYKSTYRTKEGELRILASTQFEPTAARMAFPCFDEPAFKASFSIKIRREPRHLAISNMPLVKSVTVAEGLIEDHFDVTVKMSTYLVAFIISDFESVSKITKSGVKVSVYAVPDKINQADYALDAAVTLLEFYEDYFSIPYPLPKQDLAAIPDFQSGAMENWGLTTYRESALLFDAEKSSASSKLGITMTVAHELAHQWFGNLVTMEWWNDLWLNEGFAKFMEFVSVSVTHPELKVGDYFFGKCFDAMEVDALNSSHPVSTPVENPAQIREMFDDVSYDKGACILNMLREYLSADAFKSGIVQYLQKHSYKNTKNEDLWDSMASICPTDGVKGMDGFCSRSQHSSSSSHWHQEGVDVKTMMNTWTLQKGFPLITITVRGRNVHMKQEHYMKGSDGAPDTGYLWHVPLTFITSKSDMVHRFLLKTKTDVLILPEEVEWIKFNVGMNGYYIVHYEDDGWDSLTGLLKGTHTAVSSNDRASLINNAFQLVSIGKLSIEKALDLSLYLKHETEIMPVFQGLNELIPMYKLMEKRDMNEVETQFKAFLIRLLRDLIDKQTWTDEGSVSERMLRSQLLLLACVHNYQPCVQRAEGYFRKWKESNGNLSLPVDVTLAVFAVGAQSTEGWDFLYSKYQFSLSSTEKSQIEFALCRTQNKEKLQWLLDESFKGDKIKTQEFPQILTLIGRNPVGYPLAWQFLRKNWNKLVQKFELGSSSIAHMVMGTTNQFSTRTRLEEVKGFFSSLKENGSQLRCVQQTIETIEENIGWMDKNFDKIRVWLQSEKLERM
Numbers without * were called inactive; [ ] = another dose, or the depositor's remark.

Results for Brc1ccc(-n2cnc(-c3ccccc3)c2)cc1 ?
esBAF inh: 12; MITF TRPM1 HTS: 45; Env fusion inh: -178; Wnt act: 45*; Cneo AK release: -4; ERAP1 inh: 0

Results for C[C@H](CO)N1C[C@H](C)[C@H](CN(C)S(=O)(=O)c2cccc(C#N)c2)OCc2ccccc2-c2ccccc2C1=O ?
esBAF inh: -8; Env fusion inh: 41[16.7 µM]; Cneo AK release: -1; ERAP1 inh: 0

How did C[C@@H]1CN([C@H](C)CO)S(=O)(=O)c2ccc(-c3cccc(C#N)c3)cc2O[C@@H]1CN(C)C(=O)c1ccc(F)cc1 do in these assays?
esBAF inh: 6; Env fusion inh: 8[16.7 µM]; Cneo AK release: 1; ERAP1 inh: -2

How did CC[C@@]12C(=O)N(c3ccc(C)cc3)C(=O)N1[C@H](c1ccc(OC)cc1)[C@@H]1C(=O)N(C(C)(C)C)C(=O)[C@@H]12 do in these assays?
esBAF inh: 17; MITF TRPM1 HTS: 10; Env fusion inh: 80*; Wnt act: 0; Cneo AK release: 0; ERAP1 inh: 0

What do the screens show for `CCc1cc(C(=O)Nc2ccc(C)cc2Br)cs1`?
Env fusion inh: -136; Wnt act: 70*

What do the screens show for `CCCNC(=O)[C@H]1[C@H](CO)[C@H]2Cn3c(ccc(-c4ccccc4F)c3=O)[C@H]2N1C(C)=O`?
ERAP1 inh: 0

How did Cn1c(CCNC(=O)c2ccccc2)nc2cc(NC(=O)c3ccco3)ccc21 do in these assays?
esBAF inh: 22; Env fusion inh: -45; Wnt act: 13; Cneo AK release: 2

What do the screens show for `O=c1cc(-c2ccccc2Cl)oc2cc(O)cc(O)c12`?
esBAF inh: 58*; MITF TRPM1 HTS: 40; Env fusion inh: -82; Wnt act: -2; Cneo AK release: -3; ERAP1 inh: -4

How did CC(C)c1cc(C(=O)Nc2cc(Br)ccc2O)no1 do in these assays?
esBAF inh: 78*; MITF TRPM1 HTS: 40; Wnt act: 15; Cneo AK release: -5; ERAP1 inh: -2

How did COC(=O)Cc1cc(=O)[nH]c(Nc2nc3ccccc3o2)n1 do in these assays?
MITF TRPM1 HTS: 1; Cneo AK release: 0

How did CCN(CC)S(=O)(=O)c1cccc(S(=O)(=O)c2cccc(S(=O)(=O)N(CC)CC)c2)c1 do in these assays?
esBAF inh: -2; MITF TRPM1 HTS: 4; Env fusion inh: 79*; Wnt act: -5; Cneo AK release: -1

Results for CCOc1ccc(Cc2nc(-c3nonc3N)no2)cc1OCC ?
MITF TRPM1 HTS: 1; Cneo AK release: 1

Results for CSc1ncccc1C(=O)Nc1nc2ccc(Oc3ccccc3)cc2s1 ?
esBAF inh: 45*; MITF TRPM1 HTS: 62; Env fusion inh: -27; Wnt act: 24; ERAP1 inh: 1

How did CO[C@@H](CN(C)S(=O)(=O)c1ccccc1)[C@@H](C)CN(C(=O)Nc1ccccc1F)[C@@H](C)CO do in these assays?
esBAF inh: 2; Cneo AK release: -5; ERAP1 inh: -1

What do the screens show for `CC1C/C(=C/c2ccncc2)C(=O)/C(=C/c2ccncc2)C1` (centres undefined)?
esBAF inh: -14; MITF TRPM1 HTS: -105; Env fusion inh: 81*; Wnt act: -21; Cneo AK release: 1; ERAP1 inh: 3

Results for COc1cc2cnc(-c3ccccc3)c(-c3ccc(C(F)(F)F)cc3)c2cc1OC ?
esBAF inh: -6; MITF TRPM1 HTS: 15; Env fusion inh: 84*; Wnt act: 1; Cneo AK release: 1; ERAP1 inh: 0

What do the screens show for `CCNC(=O)C[C@@H]1CC[C@@H]2[C@H](COc3ccc(NC(=O)c4ccccc4)cc3C(=O)N2C)O1`?
esBAF inh: -6; Env fusion inh: 18[16.7 µM]; Cneo AK release: 5; ERAP1 inh: -1

What do the screens show for `Cc1ccc(/C=C/C(=O)Nc2nccs2)o1`?
esBAF inh: 60*; MITF TRPM1 HTS: 30; Env fusion inh: -59; Wnt act: -3; Cneo AK release: -5; ERAP1 inh: 4

How did O=C(Nc1ccc(N2CCOCC2)c(Cl)c1)c1cc2ccccc2o1 do in these assays?
esBAF inh: 64*; MITF TRPM1 HTS: 46; Cneo AK release: -8

How did N#C/C(=C\c1ccc(O)c([N+](=O)[O-])c1)C(=O)NCc1ccccc1 do in these assays?
esBAF inh: -10; MITF TRPM1 HTS: -10; Env fusion inh: -11; Wnt act: 47*; Cneo AK release: 1; ERAP1 inh: 11

How did COc1ccc(NC(=O)/C=C/c2ccccc2)cn1 do in these assays?
esBAF inh: 42*; MITF TRPM1 HTS: 122*; Env fusion inh: -332; Cneo AK release: -17

How did CCOc1ccc(NC(=O)CCCc2cc(-c3ccc(OCC)cc3)on2)cc1 do in these assays?
esBAF inh: -72; Env fusion inh: 20; Wnt act: -4; Cneo AK release: 1

How did CC(C)n1c(NCCc2ccccc2)nc2c1c(=O)n(C)c(=O)n2C do in these assays?
MITF TRPM1 HTS: 14; Env fusion inh: 110*; Wnt act: -5; Cneo AK release: 0; ERAP1 inh: 3

Results for COc1ccc(CCNC(=O)C2CC(c3cccc([N+](=O)[O-])c3)=NO2)cc1 (centres undefined) ?
esBAF inh: 70*; MITF TRPM1 HTS: 76; Env fusion inh: -65; Wnt act: 15; Cneo AK release: -1; ERAP1 inh: -4

Results for Cc1cc(Cl)c2oc(C(=O)N3CCOCC3)c(C)c2c1 ?
esBAF inh: 67*; Env fusion inh: inactive; Wnt act: 4; Cneo AK release: 23; ERAP1 inh: -1

What do the screens show for `CCC(=O)N1[C@@H](CO)[C@@H](c2ccc(-c3ccc(F)cc3)cc2)[C@@H]1CNC(C)=O`?
esBAF inh: -1; Cneo AK release: 0

Results for CS(=O)(=O)N1Cc2cc(C(=O)O)nc(-c3cccc(-c4ccccc4F)c3)c2[C@@H]1CCO ?
ERAP1 inh: 3

How did C[C@H]1CN([C@@H](C)CO)C(=O)Cc2cc(NC(=O)c3ccncc3)ccc2O[C@H]1CN(C)S(=O)(=O)c1ccccc1 do in these assays?
esBAF inh: -2; Cneo AK release: -41; ERAP1 inh: 3

What do the screens show for `O=C(CCC(=O)N1CCN(S(=O)(=O)c2ccc3ccccc3c2)CC1)Nc1cc(Cl)cc(Cl)c1`?
MITF TRPM1 HTS: -31; Env fusion inh: 85*; Wnt act: -4; ERAP1 inh: 0

How did Cc1ccc(Nc2nc(N)nc(-c3oc4ccccc4c3C)n2)cc1 do in these assays?
MITF TRPM1 HTS: 14

How did CCOC(=O)c1ccccc1NC(=O)/C=C/C(=O)O do in these assays?
MITF TRPM1 HTS: 1; Env fusion inh: -5; Wnt act: -2; Cneo AK release: 6; ERAP1 inh: 2
